Reference: ChEMBL document CHEMBL1155522, “Molecular docking studies of phlorotannins from Eisenia bicyclis with BACE1 inhibitory activity” (Bioorg Med Chem Lett, 2010)

Tests used:
Beta-secretase 1 [1] = target: T1, Beta-secretase 1 (Homo sapiens, UniProt P56817); assay: Inhibition of human recombinant BACE1 after 60 mins by FRET assay
Method in brief: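 Test samples dissolved in 10% DMSO; the 50% inhibitory concentration is reported as mean ± S.E.M. of triplicate determinations.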

Beta-secretase 1 [2] = target: T1, Beta-secretase 1; assay: Noncompetitive inhibition of human recombinant BACE1 after 60 mins by Dixon plot analysis
Method in brief: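 Inhibitor dissolved in 10% DMSO and tested at two concentrations. A Dixon plot of reciprocal enzyme velocity (1/V) against inhibitor concentration was used to assign the inhibition type and to derive the Ki of the enzyme–inhibitor complex.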

T1 sequence (P56817 whole entry): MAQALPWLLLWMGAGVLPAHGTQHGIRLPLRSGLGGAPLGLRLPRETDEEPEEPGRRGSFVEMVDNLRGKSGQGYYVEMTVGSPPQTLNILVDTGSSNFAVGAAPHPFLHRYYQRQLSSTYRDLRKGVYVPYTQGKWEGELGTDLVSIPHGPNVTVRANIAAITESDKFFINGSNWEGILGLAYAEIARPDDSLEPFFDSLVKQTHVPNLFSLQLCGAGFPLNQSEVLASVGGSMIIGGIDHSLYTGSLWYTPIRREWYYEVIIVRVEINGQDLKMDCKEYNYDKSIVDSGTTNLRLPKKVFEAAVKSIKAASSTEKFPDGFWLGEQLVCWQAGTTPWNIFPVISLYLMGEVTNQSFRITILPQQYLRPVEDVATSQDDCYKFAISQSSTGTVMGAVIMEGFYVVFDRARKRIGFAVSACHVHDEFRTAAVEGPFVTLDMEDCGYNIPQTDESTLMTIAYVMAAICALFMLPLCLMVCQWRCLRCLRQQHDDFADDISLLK

Row | SMILES | Activity (Beta-secretase 1 [1]) | IC50 (Beta-secretase 1 [1]) [µM] | Ki (Beta-secretase 1 [2]) [µM]
1 | Oc1cc(O)cc(Oc2c(O)cc(O)c3c2Oc2c(O)cc(Oc4c(O)cc(O)cc4O)cc2O3)c1 | Dose-dependent effect | 8.59 | 7.2
2 | O=c1c(O)c(-c2ccc(O)c(O)c2)oc2cc(O)cc(O)c12 | Dose-dependent effect | – | –
3 | Oc1cc(O)cc(Oc2c(O)cc(O)c3c2Oc2c(O)cc(Oc4c(O)cc(Oc5c(O)cc(O)c6c5Oc5c(O)cc(O)cc5O6)cc4O)cc2O3)c1 [DIECKOL] | Dose-dependent effect | 2.21 | 1.5
4 | Oc1cc(O)c2oc3cc(O)c4oc5cc(O)cc(O)c5oc4c3oc2c1 [DIOXINODEHYDROECKOL] | Dose-dependent effect | 5.35 | 8
5 | Oc1cc(O)cc(Oc2c(O)cc(O)c3c2Oc2c(O)cc(O)cc2O3)c1 [ECKOL] | Dose-dependent effect | 12.2 | 13.9
6 | Oc1cc(O)cc(Oc2c(O)cc(O)c3c2Oc2c(O)cc4oc5c(Oc6cc(O)cc(O)c6)c(O)cc(O)c5c4c2O3)c1 [PHLOROFUCOFUROECKOL A] | Dose-dependent effect | 2.13 | 1.3
7 | Oc1cc(O)cc(O)c1 [PHLOROGLUCINOL] | Dose-dependent effect | 36.5 | –
8 | Oc1cc(O)cc(Oc2c(O)cc(O)cc2Oc2c(O)cc(O)cc2O)c1 [TRIPHLOROETHOL A] | Dose-dependent effect | 11.7 | 12.1
